Measured values as given in ChEMBL document CHEMBL3286116, “Synthesis, biological evaluation and structure-activity correlation study of a series of imidazol-based compounds as Candida albicans inhibitors” (Eur J Med Chem, 2014).
Values after ≈ are worked out from the molar mass of the structure shown.

Experiments:
Type in all cases: functional
Candida albicans [1] = assay: Antifungal activity against Candida albicans ATCC 90028 after 48 hrs by CLSI broth microdilution method; settings: ATCC 90028, 48 h
Method in brief: (§1)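 Yeast CLSI broth microdilution (M27-A3). Compounds dissolved in DMSO at 100× the top test concentration, then diluted as serial two-fold dilutions in RPMI 1640 to final 0.125–64. Inoculum was 1.0–1.5 × 10^3 cells mL−1, incubated at 35 °C and read for growth at 48 h. MIC is the lowest concentration giving ≥50% growth inhibition versus growth control. Reported as the median of five replicates and as the geometric mean.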

Candida albicans [2] = assay: Antifungal activity against Candida albicans ATCC 20891 after 48 hrs by CLSI broth microdilution method; settings: ATCC 20891, 48 h; method in brief: as §1
Candida albicans [3] = assay: Antifungal activity against Candida albicans PMC 1011 after 48 hrs by CLSI broth microdilution method; settings: PMC 1011, 48 h; method in brief: as §1
Pichia kudriavzevii [4] = assay: Antifungal activity against Candida krusei DSM 6128 after 48 hrs by CLSI broth microdilution method; settings: DSM 6128, 48 h; method in brief: as §1
Pichia kudriavzevii [5] = assay: Antifungal activity against Candida krusei PMC 0613 after 48 hrs by CLSI broth microdilution method; settings: PMC 0613, 48 h; method in brief: as §1
Candida tropicalis [6] = assay: Antifungal activity against Candida tropicalis PMC 0910 after 48 hrs by CLSI broth microdilution method; settings: PMC 0910, 48 h; method in brief: as §1
Candida tropicalis [7] = assay: Antifungal activity against Candida tropicalis DSM 11953 after 48 hrs by CLSI broth microdilution method; settings: DSM 11953, 48 h; method in brief: as §1
Candida parapsilosis [8] = assay: Antifungal activity against Candida parapsilosis DSM 11224 after 48 hrs by CLSI broth microdilution method; settings: Lodderomyces parapsilosis, DSM 11224, 48 h; method in brief: as §1
Candida parapsilosis [9] = assay: Antifungal activity against Candida parapsilosis ATCC 22019 after 48 hrs by CLSI broth microdilution method; settings: Lodderomyces parapsilosis, ATCC 22019, 48 h; method in brief: as §1
Nakaseomyces glabratus [10] = assay: Antifungal activity against Candida glabrata PMC 0805 after 48 hrs by CLSI broth microdilution method; settings: PMC 0805, 48 h; method in brief: as §1
Nakaseomyces glabratus [11] = assay: Antifungal activity against Candida glabrata PMC 0807 after 48 hrs by CLSI broth microdilution method; settings: PMC 0807, 48 h; method in brief: as §1
Cryptococcus neoformans [12] = assay: Antifungal activity against Cryptococcus neoformans PMC 2123 after 72 hrs by CLSI broth microdilution method; settings: PMC 2123, 72 h
Method in brief: (§2)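 Cryptococcus neoformans tested by CLSI broth microdilution in RPMI 1640, with serial two-fold dilutions from DMSO stocks at 100× the top concentration, final 0.125–64. Inoculum was 1.0–1.5 × 10^3 cells mL−1 at 35 °C, with growth read at 72 h. MIC is the lowest concentration with ≥50% growth inhibition versus control. Median of five replicates, plus geometric mean.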

Cryptococcus neoformans [13] = assay: Antifungal activity against Cryptococcus neoformans PMC 2136 after 72 hrs by CLSI broth microdilution method; settings: PMC 2136, 72 h; method in brief: as §2
Cryptococcus neoformans [14] = assay: Antifungal activity against Cryptococcus neoformans PMC 2115 after 72 hrs by CLSI broth microdilution method; settings: PMC 2115, 72 h; method in brief: as §2
Cryptococcus neoformans [15] = assay: Antifungal activity against Cryptococcus neoformans PMC 2103 after 72 hrs by CLSI broth microdilution method; settings: PMC 2103, 72 h; method in brief: as §2
Cryptococcus neoformans [16] = assay: Antifungal activity against Cryptococcus neoformans PMC 2107 after 72 hrs by CLSI broth microdilution method; settings: PMC 2107, 72 h; method in brief: as §2
Cryptococcus neoformans [17] = assay: Antifungal activity against Cryptococcus neoformans PMC 2102 after 72 hrs by CLSI broth microdilution method; settings: PMC 2102, 72 h; method in brief: as §2
Cryptococcus neoformans [18] = assay: Antifungal activity against Cryptococcus neoformans DSM 11959 after 72 hrs by CLSI broth microdilution method; settings: DSM 11959, 72 h; method in brief: as §2
Cryptococcus neoformans [19] = assay: Antifungal activity against Cryptococcus neoformans PMC 2111 after 72 hrs by CLSI broth microdilution method; settings: PMC 2111, 72 h; method in brief: as §2
[20] = system: Trichophyton mentagrophytes; assay: Antifungal activity against Trichophyton mentagrophytes DSM 4870 after 72 hrs by CLSI broth microdilution method; settings: DSM 4870, 72 h
Method in brief: (§3)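 Dermatophytes tested by CLSI broth microdilution for filamentous fungi (M38-A2). Serial two-fold dilutions of DMSO-dissolved compound in RPMI 1640, final 0.125–64. Inoculum was 0.4–5 × 10^4 CFU mL−1, incubated at 35 °C and read at 72 h. MIC80 is the lowest concentration giving ≥80% growth inhibition versus growth control. Median of five replicates, plus geometric mean.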

[21] = system: Trichophyton mentagrophytes; assay: Antifungal activity against Trichophyton mentagrophytes PMC 6515 after 72 hrs by CLSI broth microdilution method; settings: PMC 6515, 72 h; method in brief: as §3
[22] = system: Trichophyton mentagrophytes; assay: Antifungal activity against Trichophyton mentagrophytes PMC 6531 after 72 hrs by CLSI broth microdilution method; settings: PMC 6531, 72 h; method in brief: as §3
[23] = system: Trichophyton mentagrophytes; assay: Antifungal activity against Trichophyton mentagrophytes PMC 6509 after 72 hrs by CLSI broth microdilution method; settings: PMC 6509, 72 h; method in brief: as §3
[24] = system: Trichophyton mentagrophytes; assay: Antifungal activity against Trichophyton mentagrophytes PMC 6503 after 72 hrs by CLSI broth microdilution method; settings: PMC 6503, 72 h; method in brief: as §3
[25] = system: Trichophyton mentagrophytes; assay: Antifungal activity against Trichophyton mentagrophytes PMC 6552 after 72 hrs by CLSI broth microdilution method; settings: PMC 6552, 72 h; method in brief: as §3
Nannizzia gypsea [26] = assay: Antifungal activity against Microsporum gypseum PMC 7303 after 72 hrs by CLSI broth microdilution method; settings: PMC 7303, 72 h; method in brief: as §3
Nannizzia gypsea [27] = assay: Antifungal activity against Microsporum gypseum PMC 7331 after 72 hrs by CLSI broth microdilution method; settings: PMC 7331, 72 h; method in brief: as §3
Nannizzia gypsea [28] = assay: Antifungal activity against Microsporum gypseum DSM 3824 after 72 hrs by CLSI broth microdilution method; settings: DSM 3824, 72 h; method in brief: as §3
Candida albicans [29] = assay: Antifungal activity against Candida albicans ATCC 24433 after 48 hrs by CLSI broth microdilution method; settings: ATCC 24433, 48 h; method in brief: as §1
Candida albicans [30] = assay: Antifungal activity against Candida albicans ATCC 3153 after 48 hrs by CLSI broth microdilution method; settings: ATCC 3153, 48 h; method in brief: as §1
Candida albicans [31] = assay: Antifungal activity against Candida albicans ATCC 10231 after 48 hrs by CLSI broth microdilution method; settings: ATCC 10231, 48 h; method in brief: as §1
Candida albicans [32] = assay: Antifungal activity against Candida albicans ATCC 76615 after 48 hrs by CLSI broth microdilution method; settings: ATCC 76615, 48 h; method in brief: as §1
Candida albicans [33] = assay: Antifungal activity against Candida albicans ATCC 10261 after 48 hrs by CLSI broth microdilution method; settings: ATCC 10261, 48 h; method in brief: as §1

| Structure (SMILES) | MIC50 (Candida albicans [1]) [µg/mL] | MIC50 (Candida albicans [2]) [µg/mL] | MIC50 (Candida albicans [3]) [µg/mL] | MIC50 (Pichia kudriavzevii [4]) [µg/mL] | MIC50 (Pichia kudriavzevii [5]) [µg/mL] | MIC50 (Candida tropicalis [6]) [µg/mL] | MIC50 (Candida tropicalis [7]) [µg/mL] | MIC50 (Candida parapsilosis [8]) [µg/mL] | MIC50 (Candida parapsilosis [9]) [µg/mL] | MIC50 (Nakaseomyces glabratus [10]) [µg/mL] | MIC50 (Nakaseomyces glabratus [11]) [µg/mL] | MIC50 (Cryptococcus neoformans [12]) [µg/mL] | MIC50 (Cryptococcus neoformans [13]) [µg/mL] | MIC50 (Cryptococcus neoformans [14]) [µg/mL] | MIC50 (Cryptococcus neoformans [15]) [µg/mL] | MIC50 (Cryptococcus neoformans [16]) [µg/mL] | MIC50 (Cryptococcus neoformans [17]) [µg/mL] | MIC50 (Cryptococcus neoformans [18]) [µg/mL] | MIC50 (Cryptococcus neoformans [19]) [µg/mL] | MIC80 [20] [µg/mL] | other results |
| --- | --- | --- | --- | --- | --- | --- | --- | --- | --- | --- | --- | --- | --- | --- | --- | --- | --- | --- | --- | --- | --- |
| O=C(OC(Cn1ccnc1)c1ccc(F)cc1)N1CCN(c2ncccc2[N+](=O)[O-])CC1 (stereo unspecified) | 4 (≈ 9.08 µM) | 8 (≈ 18.2 µM) | 4 (≈ 9.08 µM) | 16 (≈ 36.3 µM) | 4 (≈ 9.08 µM) | 16 (≈ 36.3 µM) | 32 (≈ 72.7 µM) | 2 (≈ 4.54 µM) | 16 (≈ 36.3 µM) | 8 (≈ 18.2 µM) | 32 (≈ 72.7 µM) | 16 (≈ 36.3 µM) | 2 (≈ 4.54 µM) | 16 (≈ 36.3 µM) | 2 (≈ 4.54 µM) | 1 (≈ 2.27 µM) | 8 (≈ 18.2 µM) | 4 (≈ 9.08 µM) | 8 (≈ 18.2 µM) | 32 (≈ 72.7 µM) | MIC80 [21]: 32 µg/mL (≈ 72.7 µM); MIC80 [22]: 32 µg/mL (≈ 72.7 µM); MIC80 [23]: 64 µg/mL (≈ 145 µM); MIC80 [24]: 32 µg/mL (≈ 72.7 µM); MIC80 [25]: 32 µg/mL (≈ 72.7 µM); MIC80 (Nannizzia gypsea [26]): 64 µg/mL (≈ 145 µM); MIC80 (Nannizzia gypsea [27]): 32 µg/mL (≈ 72.7 µM); MIC80 (Nannizzia gypsea [28]): 32 µg/mL (≈ 72.7 µM); MIC50 (Candida albicans [29]): 8 µg/mL (≈ 18.2 µM); MIC50 (Candida albicans [30]): 16 µg/mL (≈ 36.3 µM); MIC50 (Candida albicans [31]): 16 µg/mL (≈ 36.3 µM); MIC50 (Candida albicans [32]): 64 µg/mL (≈ 145 µM); MIC50 (Candida albicans [33]): 8 µg/mL (≈ 18.2 µM) |
| CCS(=O)(=O)N1CCN(c2ccc(NC(=O)OC(Cn3ccnc3)c3ccc(F)cc3)cc2)CC1 (stereo unspecified) | 128 (≈ 255 µM) | 128 (≈ 255 µM) | 128 (≈ 255 µM) | 128 (≈ 255 µM) | 128 (≈ 255 µM) | 128 (≈ 255 µM) | 128 (≈ 255 µM) | 128 (≈ 255 µM) | 128 (≈ 255 µM) | 128 (≈ 255 µM) | 128 (≈ 255 µM) | 32 (≈ 63.8 µM) | 16 (≈ 31.9 µM) | 32 (≈ 63.8 µM) | 16 (≈ 31.9 µM) | 8 (≈ 15.9 µM) | 16 (≈ 31.9 µM) | 16 (≈ 31.9 µM) | 16 (≈ 31.9 µM) | 128 (≈ 255 µM) | MIC80 [21]: 128 µg/mL (≈ 255 µM); MIC80 [22]: 128 µg/mL (≈ 255 µM); MIC80 [23]: 128 µg/mL (≈ 255 µM); MIC80 [24]: 128 µg/mL (≈ 255 µM); MIC80 [25]: 128 µg/mL (≈ 255 µM); MIC80 (Nannizzia gypsea [26]): 128 µg/mL (≈ 255 µM); MIC80 (Nannizzia gypsea [27]): 128 µg/mL (≈ 255 µM); MIC80 (Nannizzia gypsea [28]): 128 µg/mL (≈ 255 µM); MIC50 (Candida albicans [29]): 128 µg/mL (≈ 255 µM); MIC50 (Candida albicans [30]): 128 µg/mL (≈ 255 µM); MIC50 (Candida albicans [31]): 128 µg/mL (≈ 255 µM); MIC50 (Candida albicans [32]): 128 µg/mL (≈ 255 µM); MIC50 (Candida albicans [33]): 128 µg/mL (≈ 255 µM) |
